Test results published in PMC7094870 (ACS chemical biology, 2020).

Legend:
[1] = test system: CrpE P450 (histidine tagged); assay: CrpE P450 substrate binding titration; design: species or system Nostoc sp. ATCC 53789; conditions: type I (substrate-like) or type II (inhibitor-like) shift
(UniProt A4D937) = assay: CrpE P450 substrate binding titration; design: species or system Nostoc sp. ATCC 53789
CrpE P450 = assay: CrpE in vitro epoxidation conversion assay; type: biochemical, Nostoc sp. ATCC 53789
[2] = test system: CrpTE (cryptophycin thioesterase); assay: Analytical substrate conversion assay of CrpTE; type: biochemical
Outline: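 Analytical-scale reactions of CrpTE with NAc-activated seco substrates carrying varied unit A aryl or heterocyclic groups (including methyl pyrazoles), with the benzyl substrate run as a control. Chromatographic peaks were assigned to unreacted starting material, hydrolysis product and cyclized macrolactone. Where starting material and hydrolysis peaks co-eluted, values were estimated from extrapolated peaks.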

Chain of (UniProt A4D937) (A4D937 1-450): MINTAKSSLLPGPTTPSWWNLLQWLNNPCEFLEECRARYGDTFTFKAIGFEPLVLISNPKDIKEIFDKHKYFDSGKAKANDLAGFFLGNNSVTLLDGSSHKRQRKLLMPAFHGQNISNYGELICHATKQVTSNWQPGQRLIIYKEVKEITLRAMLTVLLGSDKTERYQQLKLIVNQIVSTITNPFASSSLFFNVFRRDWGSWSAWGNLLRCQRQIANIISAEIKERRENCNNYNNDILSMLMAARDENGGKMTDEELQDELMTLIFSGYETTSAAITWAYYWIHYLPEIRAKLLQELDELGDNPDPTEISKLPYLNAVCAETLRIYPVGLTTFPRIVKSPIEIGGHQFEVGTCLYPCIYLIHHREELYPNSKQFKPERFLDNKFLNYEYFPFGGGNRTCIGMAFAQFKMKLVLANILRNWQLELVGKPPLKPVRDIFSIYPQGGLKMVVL

COc1ccc(C[C@H]2NC(=O)/C=C/C[C@@H]([C@H](C)/C=C/c3ccccc3)OC(=O)[C@H](CC(C)C)OC(=O)[C@H](C)CNC2=O)cc1Cl [16a, cryptophycin 3]
spectral shift on binding to CrpE [1]: type I shift | Kd ((UniProt A4D937)): 530 ± 150 nM | conversion (CrpE epoxidation) (CrpE P450; RhFRED redox system): no conversion | percent conversion (CrpE epoxidation) (CrpE P450; spinach ferredoxin and ferredoxin reductase redox system): 38% | total turnover number (TTN) ([2]; TTN = moles of product / moles of TE): 110 | percent conversion (CrpTE cyclization) ([2]; analytical scale, wild type CrpTE, NAc-activated seco substrate): 73%
